Screening results (PubChem BioAssay)
Efflux pump mplx: blocks antifungal efflux pumps in multiplex yeast assay; actives 0.44% (n = 330,000); inhibition, % at 10 µM; S. cerevisiae Candida pump triplex, Nile Red efflux;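 active = plate passing quality check with inhibition over a set limit, or well fluorescence over plate mean plus 4 SD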;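 note: Nile Red retained in pooled yeast measured as flow cytometry median fluorescence; 0% = buffer negative control and 100% = Enniatin B positive control; higher means more Nile Red kept so more efflux inhibition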
Tb MetRS inh: blocks T. brucei methionyl-tRNA synthetase activity; inhibition, % at 11.9 µM; purified T. brucei MetRS, ATP depletion, Kinase-Glo luminescence; actives 0.4% (n = 360,000);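 active = inhibition above a per-plate cutoff of the control wells' mean inhibition plus 3 SD, cut at about 5.5% in these data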;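 note: 0% = DMSO wells median and 100% = median of wells with control inhibitor compound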
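Test system – parasite MetRS enzyme · Reagent – substrates ATP, L-methionine and bulk Escherichia coli tRNA · Doses – 11.9 µM compound single dose, 0.9% DMSO · Times – 15 min enzyme-compound preincubation, 2 h reaction, 10 min detection, 25 °C · Signal – Kinase-Glo luminescence, ATP depletion format · Controls – DMSO-only wells as low control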
IDE inh: cellular human IDE inhibition. inhibition, % at 5.59 µM. AID 434962. HEK cells, FAbetaB cleavage, fluorescence polarization. actives 0.41% (n = 320,000);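 active = percent inhibition above the average of all tested compounds plus 3 SD, set per screening campaign, cut at about 16% in these data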;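 note: IDE supplied by intact live HEK cells; FP after avidin binding of uncleaved biotin substrate so inhibition keeps polarization high; 0% = DMSO wells and 100% = 60 µM reference IDE inhibitor Ii1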
HDAC3 inhib: inhibitors of human histone deacetylase 3; actives 0.15% (n = 320,000); recombinant HDAC3, fluorogenic peptide/trypsin coupled, fluorescence; AID 2718; inhibition, % at 8.3 µM; O15379; in the data active = inhibition above about 26%, passing the limit was not always enough
Target sequence (O15379 whole entry, looked up): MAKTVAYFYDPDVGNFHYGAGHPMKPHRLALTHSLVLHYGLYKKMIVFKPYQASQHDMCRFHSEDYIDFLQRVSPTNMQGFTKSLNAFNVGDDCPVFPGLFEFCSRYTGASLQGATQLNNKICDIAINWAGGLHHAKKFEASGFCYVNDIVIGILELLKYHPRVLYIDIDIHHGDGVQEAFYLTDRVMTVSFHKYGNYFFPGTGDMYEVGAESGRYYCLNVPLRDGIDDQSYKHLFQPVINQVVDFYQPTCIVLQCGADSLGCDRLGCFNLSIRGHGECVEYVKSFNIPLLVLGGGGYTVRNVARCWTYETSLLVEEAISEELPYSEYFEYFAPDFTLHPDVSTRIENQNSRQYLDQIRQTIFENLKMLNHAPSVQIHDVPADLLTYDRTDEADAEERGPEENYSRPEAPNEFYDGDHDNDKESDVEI
IDE cell activ: boosts human insulin-degrading enzyme activity in HEK cells | P14735 | FAbeta-B cleavage, fluorescence polarization; 0% vehicle, 100% cell-free pure enzyme wells | activation, % at 5.96 µM | actives 0.073% (n = 340,000);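 active = activation above the mean of all tested compounds plus 3 SD, set per screening campaign, cut at about 17% in these data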
Yeast superoxide: lowers age-related superoxide in aged yeast cells; S. cerevisiae aged cells, superoxide DHE fluorescence; active compounds read low; superoxide response (% of plate mean), % at 10 µM; actives 0.18% (n = 330,000);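 active = superoxide response under a set limit, about three screen SD below normal, cut at about 65% in these data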;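 note: yeast aged for seven days with compound at 30 °C before DHE staining; 100% = average MFI of all compound-treated wells on the plate with controls excluded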
Yeast cmpd fluor: compound fluorescence in yeast efflux pump counter-screen | actives 4% (n = 1,700) | fluorescence ratio to DMSO, % at 10 µM | S. cerevisiae AD/pABC3, flow cytometry | shares compounds with Efflux pump mplx;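 active = fluorescence ratio to DMSO above its plate's cutoff, the plate mean ratio plus 5 SD, cut at about 210% in these data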;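 note: unstained yeast with no Nile Red so the signal is compound autofluorescence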
Mdr1 pump inh: inhibitors of Candida albicans Mdr1 efflux pump | inhibition, % at 10 µM | actives 1% (n = 1,700) | S. cerevisiae AD/CaMDR1, Nile Red efflux, flow cytometry | shares compounds with Efflux pump mplx; in the data active = inhibition above about 26%;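 note: 0% = DMSO vehicle and 100% = reference inhibitor; higher means more Nile Red retained so more efflux inhibition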
CaCdr2 efflux inh: blocks the Candida albicans Cdr2 efflux pump in yeast; S. cerevisiae AD/CaCDR2, Nile Red retention, flow cytometry; Nile Red retention ratio vs DMSO, % at 10 µM; actives 4% (n = 1,700); shares compounds with Efflux pump mplx; in the data active = Nile Red retention ratio vs DMSO above about 190%;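 note: higher ratio means more blocking of Cdr2 efflux of the dye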
Cdr1 pump inh: inhibitors of Candida albicans Cdr1 efflux pump. AID 588522. S. cerevisiae AD/CaCDR1, Nile Red efflux, flow cytometry. actives 1% (n = 1,700). inhibition, % at 10 µM. shares compounds with Efflux pump mplx;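 active = inhibition above the screen-wide mean plus twice its standard deviation, cut at about 32% in these data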
The depositor's hits bear a star; ? = inconclusive; . = no result given; + = active, no number. Sampled rows, rich in hits. Any-hit rate of the full collection: about 1.4%.

SMILES	Efflux pump mplx	Tb MetRS inh	IDE inh	HDAC3 inhib	IDE cell activ	Yeast superoxide	Yeast cmpd fluor	Mdr1 pump inh	CaCdr2 efflux inh	Cdr1 pump inh
COCCCNC(=O)Cn1cnc(C(=O)Nc2ccc(C)c(C)c2)n1	0	0	.	.	4	105	.	.	.	.
O=C(N1CCOCC1)N1CCN(S(=O)(=O)c2cccc([N+](=O)[O-])c2)CC1	1.8*	0	2	2	3	110	104	0	96	0
CCn1cc(C(=O)O)c(=O)c2cnc(N3CCN(C(=S)NC(=O)c4ccccc4)CC3)nc21	0.8*	0	4	-1	1	106	93	0	98	0
O=C1C=CC(=O)N1c1cccc(-c2ccccc2)c1	2.6*	0	0	-1	-38	81	84	0	101	0
CC1C/C(=N\NC(=O)c2ccc([N+](=O)[O-])cc2)CC(C)(C)C1 (stereo unspecified)	0	0	-3	0	7	108	.	.	.	.
COc1cc(OC)cc(-c2sc3ccc(OC)cc3c2-c2ccc(OCCN3CCCCC3)cc2)c1	+	-1	.	.	9	99	100	70*	.	103*
COc1cc(SC)ccc1C(=O)N1CCN(Cc2ccccc2)CC1	0	0	-4	11	7	94	.	.	.	.
Cc1ccccc1OCC(=O)Nc1nnc(C2CCCCC2)s1	0	-1	-3	-3	7	103	102	0	99	0
CC1(C)CC2(CC(c3cccs3)c3cc(Cl)c(O)cc3O2)NC(=S)N1 (stereo unspecified)	53*	-1	-1	11	4	111	102	75*	114	0
N/C(=N\OC(=O)Cc1ccccc1)c1ccccc1Cl	0	-1	1	2	-1	94	91	0	105	0
Cc1cccn2c(=O)c3cc(S(=O)(=O)c4ccc(F)cc4)c(=N)n(Cc4ccco4)c3nc12	0.6*	-1	0	-23	3	94	106	0	114	0
COc1ccc2nc(C)cc(Sc3nc4ccccc4s3)c2c1	1.0*	-1	6	4	6	86	89	0	98	0
COc1ccc(NC(=O)Nc2cccc3c2O[C@H](CN(C)C(=O)Nc2ccc(OC)cc2)[C@@H](C)CN([C@H](C)CO)C3=O)cc1	0	0	6	8	4	93	101	0	116	0
COc1ccc(/C=C/C(=O)Nc2cccc(S(=O)(=O)N3CCCC3)c2)cc1OC	1.1*	0	10	6	2	107	108	0	88	0
Cc1[nH]c2ccc(C(=O)NCCN3CCOCC3)cc2c1C	1.4*	0	3	2	-1	124	112	0	125	0
COc1cc(/C=C/C(=O)OCC(=O)NCC2CCCO2)ccc1OCC#N (stereo unspecified)	6.5*	0	3	3	0	107	98	0	90	0
CN(Cc1c(F)cccc1Cl)C(=O)c1ccc2ccccc2n1	0	0	-1	-1	-2	106	.	.	.	.
CCCSc1nc(C)c(-c2csc(C(C#N)=C3CCCC3)n2)cc1C#N	0.9*	0	-3	-1	-5	95	108	0	114	0
CNC(=S)Nc1ccc(C)cc1	11*	-1	-7	1	6	94	100	0	102	0
CCC1=C(Nc2ccccc2)COC1=O	.	0	.	.	.	.	.	.	.	.
O=C(Nc1cccnc1)c1ccc(-c2ccc(Cl)cc2)o1	0	0	5	-3	-1	100	.	.	.	.
O=C1/C(=C\c2ccc(-c3ccccc3Cl)o2)SC(=S)N1CC1CCCO1 (stereo unspecified)	0.5*	-1	1	-9	2	120	100	0	116	0
CN(Cc1nccn1C)C(=O)c1ccc2nc(Cc3ccccc3F)oc2c1	0	0	-3	-1	-8	109	.	.	.	.
COc1ccc(C(CNC(=O)COc2cc(C)c(Cl)c(C)c2)N2CCCCC2)cc1 (stereo unspecified)	0	-1	4	.	5	107	.	.	.	.
C=CC[C@@H](CC(=O)N(CCO)Cc1ccccc1)C(=O)N[C@H](COC(=O)[C@@H](CC=C)CC(=O)OC(C)(C)C)Cc1ccccc1	-1	1	6	.	3	95	.	.	.	.
SMILES	Efflux pump mplx	Tb MetRS inh	IDE inh	HDAC3 inhib	IDE cell activ	Yeast superoxide	Yeast cmpd fluor	Mdr1 pump inh	CaCdr2 efflux inh	Cdr1 pump inh
CCCCC[C@@H](C)N1C[C@H](COCc2ccccc2)Oc2cc(N3CC[C@H](N(C)C)C3)ccc2S1(=O)=O	.	-1	.	.	.	.	.	.	.	.
O=C1OC(c2ccco2)=N/C1=C\c1ccc(-c2cccc(C(F)(F)F)c2)o1	1.2*	0	2	6	-4	125	93	0	112	0
O=C(c1cc(COc2cccc(C(F)(F)F)c2)on1)N1CCC(c2ccncc2)CC1	0.5*	0	2	1	2	93	146	3	206*	3
O=C1CC(c2ccsc2)Sc2ccccc2N1 (stereo unspecified)	0	-1	2	?	5	91	89	0	100	0
O=C(COc1ccc(Br)cc1F)Nc1nnc(C2CC2)s1	0	0	4	-3	1	83	95	0	85	0
CCOC(=O)/C(C#N)=C/C1=C(N2CCOCC2)C(C)(C)OCC1	0.9*	0	-1	4	5	95	94	0	99	0
O=C1CSc2ccccc2N1	.	0	.	.	0	.	.	.	.	.
COc1ccc(C2c3ccc4ccccc4c3Oc3ncn(CCN4CCOCC4)c(=N)c32)cc1 (stereo unspecified)	1.0*	0	1	3	-5	78	108	0	112	0
Cc1noc(C)c1COC(=O)c1ccc(F)c(S(=O)(=O)N2CCOCC2)c1	0	0	4	.	5	165	.	.	.	.
CC(=O)c1c(COC(=O)c2ccccc2)nc2ccccc2[n+]1[O-]	1.8*	-1	0	-2	1	111	95	0	105	0
